Laboratory results reported in ChEMBL document CHEMBL1148520, “5-(Dimethoxymethyl)-2'-deoxyuridine: a novel gem diether nucleoside with anti-orthopoxvirus activity” (J Med Chem, 2006).

Key:
Cowpox virus [1] = test: Antiviral activity against cowpox virus Brighton measured as cytopathogenicity in HFF cells; format: functional, organism-based
Vaccinia virus = test: Antiviral activity against vaccinia virus Copenhagen assessed as plaque reduction in HFF cells; format: functional, organism-based; conditions: Orthopoxvirus vaccinia
HFF = test: Cytotoxicity against HFF cell line by neutral red toxicity assay; format: functional; conditions: Homo sapiens
Method in brief: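 Confluent uninfected HFF monolayers exposed to various drug concentrations for 7 days at 37 °C. Viability read by neutral red uptake. CC50 is the concentration reducing neutral red uptake by 50%.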

Cowpox virus [2] = test: Antiviral activity against cowpox virus Brighton by plaque reduction in HFF cells; format: functional, organism-based

Row | SMILES | EC50 (Cowpox virus [1]) [µM] | EC50 (Vaccinia virus) [µM] | CC50 (HFF) [µM] | EC50 (Cowpox virus [2]) [µM]
1 | Nc1ccn(C[C@@H](CO)OCP(=O)(O)O)c(=O)n1 [CIDOFOVIR] | 8.3 | 9 | > 300 | 9
2 | O=c1[nH]c(=O)n(C2CC(O)[C@@H](CO)O2)cc1C1OCCO1 (single isomer, unassigned) | > 300 | – | > 300 | –
3 | CC(=O)OC[C@H]1OC(n2cc(C3OCCCO3)c(=O)[nH]c2=O)C[C@@H]1OC(C)=O (stereo not given in full) | > 300 | – | > 300 | –
4 | CC(=O)OC[C@H]1OC(n2cc(C=O)c(=O)[nH]c2=O)C[C@@H]1OC(C)=O (stereo not given in full) | > 300 | – | > 300 | –
5 | CCOC(OCC)c1cn(C2C[C@H](O)[C@@H](CO)O2)c(=O)[nH]c1=O (stereo not given in full) | > 60 | – | > 300 | –
6 | CCOC(OCC)c1cn(C2C[C@H](OC(C)=O)[C@@H](COC(C)=O)O2)c(=O)[nH]c1=O (stereo not given in full) | 52.4 | 79 | > 300 | 25.8
7 | COC(OC)c1cn(C2C[C@H](OC(C)=O)[C@@H](COC(C)=O)O2)c(=O)[nH]c1=O (stereo not given in full) | > 300 | – | > 300 | –
8 | COC(OC)c1cn(C2C[C@H](O)[C@@H](CO)O2)c(=O)[nH]c1=O (stereo not given in full) | 11.7 | 9 | > 300 | 7.4
9 | CC(=O)OC[C@H]1OC(n2cc(C3OCCO3)c(=O)[nH]c2=O)C[C@@H]1OC(C)=O (stereo not given in full) | > 300 | – | > 300 | –
10 | COC(OC)c1cnc(O)nc1O | > 300 | – | > 300 | –
11 | O=c1[nH]c(=O)n(C2CC(O)[C@@H](CO)O2)cc1C1OCCCO1 (single isomer, unassigned) | > 300 | – | > 300 | –
12 | O=Cc1cn([C@H]2C[C@H](O)[C@@H](CO)O2)c(=O)[nH]c1=O | > 300 | – | > 300 | –
